Data reported in paper PMC4618315 (Nature, 2015).
Positions count from the first letter of the chain named.

Tests used:
Assay type in all cases: binding
rGLUT5 Q166E = molecular target: T1, rGLUT5 Q166E (Rattus norvegicus, UniProt P43427, A285T/N50Y/Q166E/T452S); assay: Tryptophan fluorescence quenching of purified rat GLUT5 Q166E mutant; conditions: rGLUT5 Q166E relative to WT; 40 mM sugar
T1 sequence (P43427 with tags, fused parts or gaps N50Y/Q166E/A285T/T452S): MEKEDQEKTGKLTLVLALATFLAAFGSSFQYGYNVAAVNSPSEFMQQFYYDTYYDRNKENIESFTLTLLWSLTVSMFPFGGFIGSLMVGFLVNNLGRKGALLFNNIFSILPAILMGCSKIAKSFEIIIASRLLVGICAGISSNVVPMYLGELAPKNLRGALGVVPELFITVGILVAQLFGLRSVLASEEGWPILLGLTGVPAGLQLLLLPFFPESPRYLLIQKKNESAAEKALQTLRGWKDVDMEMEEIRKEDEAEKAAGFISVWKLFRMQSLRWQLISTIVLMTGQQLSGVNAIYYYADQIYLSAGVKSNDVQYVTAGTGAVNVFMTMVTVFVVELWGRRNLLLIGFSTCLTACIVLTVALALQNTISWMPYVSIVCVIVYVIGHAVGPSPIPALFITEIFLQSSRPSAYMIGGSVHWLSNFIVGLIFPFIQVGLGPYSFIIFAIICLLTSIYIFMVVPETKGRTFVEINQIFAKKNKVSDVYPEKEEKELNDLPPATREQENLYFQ
Method in brief: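 Deglycosylated N50Y rat background carried the Q166E mutation, made by PCR mutagenesis and purified as WT (Ni-NTA, SEC in DDM). Protein was used at 0.06 mg/ml in 20 mM Tris pH 7.5, 150 mM NaCl, 0.03% DDM, with or without 5 mM HgCl2 pre-incubation. Single 40 mM D-fructose or D-glucose additions, or increasing D-glucose, were incubated 2 min at room temperature. Readout: excitation 295 nm, 338 nm emission peak; triplicate.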

[1] = molecular target: T2, rGLUT5 with a single tryptophan residue (W419) (Rattus norvegicus, UniProt P43427, N50Y/W191F/W239F/W265F/W275F/W338F/W370F/W70F); assay: Tryptophan fluorescence quenching of rat GLUT5 single tryptophan; conditions: 40 mM sugar
T2 sequence (P43427 with tags, fused parts or gaps N50Y/W70F/W191F/W239F/W265F/W275F/A285T/W338F/W370F/T452S): T1 sequence (P43427 with tags, fused parts or gaps N50Y/Q166E/A285T/T452S) with W70F, E166Q, W191F, W239F, W265F, W275F, W338F, W370F
Method in brief: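 Single-Trp rat protein (N50Y plus W70F, W191F, W239F, W265F, W275F, W338F, W370F) was used at 0.06 mg/ml in 20 mM Tris pH 7.5, 150 mM NaCl, 0.03% DDM, with or without 5 mM HgCl2. Sugars were each added at 40 mM final; D-fructose was also added sequentially up to 40 mM. After 2 min at room temperature: excitation 295 nm, emission 338 nm. Kd by non-linear regression; triplicate.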

[2] = molecular target: T3, rGLUT5 (rat GLUT5 deglycosylation mutant N50Y, "WT") (Rattus norvegicus, UniProt P43427, A285T/N50Y/T452S); assay: Tryptophan fluorescence quenching of purified rat GLUT5 WT
T3 sequence (P43427 with tags, fused parts or gaps N50Y/A285T/T452S): T1 sequence (P43427 with tags, fused parts or gaps N50Y/Q166E/A285T/T452S) with E166Q

bovine GLUT5 = molecular target: T4, bovine GLUT5 (Bos taurus, UniProt P58353, N51A)
T4 sequence (P58353 with tags, fused parts or gaps N51A): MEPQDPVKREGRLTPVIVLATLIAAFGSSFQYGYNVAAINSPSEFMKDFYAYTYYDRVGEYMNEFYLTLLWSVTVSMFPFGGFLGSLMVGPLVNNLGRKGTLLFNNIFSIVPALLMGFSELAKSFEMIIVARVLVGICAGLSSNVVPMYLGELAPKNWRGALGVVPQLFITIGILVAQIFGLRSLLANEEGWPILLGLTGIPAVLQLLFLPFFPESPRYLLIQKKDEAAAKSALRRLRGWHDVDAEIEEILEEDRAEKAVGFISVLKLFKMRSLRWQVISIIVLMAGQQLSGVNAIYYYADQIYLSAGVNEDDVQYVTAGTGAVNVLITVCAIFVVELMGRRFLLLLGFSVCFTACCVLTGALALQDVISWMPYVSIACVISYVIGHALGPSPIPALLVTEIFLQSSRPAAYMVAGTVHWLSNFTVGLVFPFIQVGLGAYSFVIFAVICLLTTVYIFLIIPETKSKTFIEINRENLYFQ
Method in brief: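 Bovine construct (residues 1–473 of 501, N51A deglycosylation) was expressed in S. cerevisiae, solubilised in 1% DDM and bound to Ni-NTA. It was TEV-cleaved and run on SEC in 10 mM Tris-HCl pH 7.5, 150 mM NaCl, 0.09% UDMβ. D-fructose was added sequentially, with 2 min room-temperature incubation after each addition. Trp fluorescence: excitation 295 nm, emission 338 nm.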

OC[C@H]1OC(O)[C@H](O)[C@@H](O)[C@@H]1O (stereo partly drawn) [D-glucose]
sugar binding (in words) (rGLUT5 Q166E): robust binding
tryptophan quenching (in words) [1]: No tryptophan quenching

O=C(CO)[C@@H](O)[C@H](O)[C@H](O)CO [D-fructose]
Kd ([2]; Kd, purified rGLUT5 WT (N50Y) in DDM, excitation 295 nm, emission 338 nm, n = 3): 6 to 9 mM
quenching of tryptophan fluorescence (in words) ([2]; addition of sugar (40 mM) to rGLUT5): strong quenching
sugar binding (in words) (rGLUT5 Q166E): clearly weakens
Kd (bovine GLUT5): 5.5 ± 0.6 mM

O=C[C@H](O)[C@@H](O)[C@@H](O)[C@H](O)CO [D-galactose]
tryptophan quenching (in words) [1]: No tryptophan quenching

O=C(CO)[C@H](O)[C@@H](O)[C@@H](O)CO [L-fructose, reference compound]
tryptophan quenching (in words) [1]: No tryptophan quenching
